Source: ChEMBL document CHEMBL1154674, “Synthesis and evaluation of three 18F-labeled aminophenylbenzothiazoles as amyloid imaging agents” (J Med Chem, 2009)

Experiments:
Assay type in all cases: ADME, organism-based, Macaca mulatta
[1] = Drug level in normal rhesus monkey pons assessed as standard uptake value at 81.2 MBq, iv after 14 mins by microPET; details: in vivo
[2] = Drug level in normal rhesus monkey pons assessed as standard uptake value at 81.2 MBq, iv after 37.5 mins by microPET; details: in vivo, 0.625 h
[3] = Drug level in normal rhesus monkey pons assessed as standard uptake value at 81.2 MBq, iv after 175 mins by microPET; details: in vivo
[4] = Drug level in normal rhesus monkey parietal cortex assessed as standard uptake value at 81.2 MBq, iv after 12 mins by microPET; details: in vivo, 0.2 h
[5] = Drug level in normal rhesus monkey parietal cortex assessed as standard uptake value at 81.2 MBq, iv after 32.5 mins by microPET; details: in vivo
[6] = Drug level in normal rhesus monkey parietal cortex assessed as standard uptake value at 81.2 MBq, iv after 57.5 mins by microPET; details: in vivo
[7] = Drug level in normal rhesus monkey parietal cortex assessed as standard uptake value at 81.2 MBq, iv after 175 mins by microPET; details: in vivo
[8] = Drug level in normal rhesus monkey white matter assessed as standard uptake value at 81.2 MBq, iv after 0.5 mins by microPET; details: in vivo
[9] = Drug level in normal rhesus monkey thalamus assessed as standard uptake value at 81.2 MBq, iv after 3.5 mins by microPET; details: in vivo
[10] = Drug level in normal rhesus monkey cerebellum assessed as standard uptake value at 81.2 MBq, iv after 22.5 mins by microPET; details: in vivo, 0.375 h
Procedure, shortened: (§1)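 One normal rhesus monkey, each tracer given iv via the vena saphena (81.2, 96.3 or 109.4 MBq), with 1 day between tracer injections. Dynamic brain μPET over 180 min used frames of 5 × 60 s, 5 × 120 s, 9 × 300 s and 12 × 600 s. Images were reconstructed by filtered back projection with a RAMP filter. Regional time-activity curves were expressed as SUV.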

[11] = Drug level in normal rhesus monkey white matter assessed as standard uptake value at 96.3 MBq, iv after 165 mins by microPET; details: in vivo, 2.75 h
[12] = Drug level in normal rhesus monkey thalamus assessed as standard uptake value at 96.3 MBq, iv after 10 mins by microPET; details: in vivo
[13] = Drug level in normal rhesus monkey thalamus assessed as standard uptake value at 96.3 MBq, iv after 17.5 mins by microPET; details: in vivo
[14] = Drug level in normal rhesus monkey thalamus assessed as standard uptake value at 96.3 MBq, iv after 42.5 mins by microPET; details: in vivo
[15] = Drug level in normal rhesus monkey thalamus assessed as standard uptake value at 96.3 MBq, iv after 65 mins by microPET; details: in vivo
[16] = Drug level in normal rhesus monkey thalamus assessed as standard uptake value at 96.3 MBq, iv after 105 mins by microPET; details: in vivo, 1.75 h
[17] = Drug level in normal rhesus monkey thalamus assessed as standard uptake value at 96.3 MBq, iv after 135 mins by microPET; details: in vivo, 2.25 h
[18] = Drug level in normal rhesus monkey pons assessed as standard uptake value at 96.3 MBq, iv after 12 mins by microPET; details: in vivo, 0.2 h
[19] = Drug level in normal rhesus monkey pons assessed as standard uptake value at 96.3 MBq, iv after 17.5 mins by microPET; details: in vivo
[20] = Drug level in normal rhesus monkey pons assessed as standard uptake value at 96.3 MBq, iv after 32.5 mins by microPET; details: in vivo
[21] = Drug level in normal rhesus monkey pons assessed as standard uptake value at 96.3 MBq, iv after 125 mins by microPET; details: in vivo
[22] = Drug level in normal rhesus monkey cerebellum assessed as standard uptake value at 96.3 MBq, iv after 52.5 mins by microPET; details: in vivo, 0.875 h; procedure, shortened: as §1
[23] = Drug level in normal rhesus monkey cerebellum assessed as standard uptake value at 96.3 MBq, iv after 85 mins by microPET; details: in vivo; procedure, shortened: as §1
[24] = Drug level in normal rhesus monkey frontal cortex assessed as standard uptake value at 96.3 MBq, iv after 145 mins by microPET; details: in vivo
[25] = Drug level in normal rhesus monkey white matter assessed as standard uptake value at 96.3 MBq, iv after 4.5 mins by microPET; details: in vivo, 0.075 h
[26] = Drug level in normal rhesus monkey white matter assessed as standard uptake value at 96.3 MBq, iv after 57.5 mins by microPET; details: in vivo
[27] = Drug level in normal rhesus monkey pons assessed as standard uptake value at 109.4 MBq, iv after 0.875 mins by microPET; details: in vivo, 52 s
[28] = Drug level in normal rhesus monkey thalamus assessed as standard uptake value at 109.4 MBq, iv after 47.5 mins by microPET; details: in vivo
[29] = Drug level in normal rhesus monkey frontal cortex assessed as standard uptake value at 109.4 MBq, iv after 123 mins by microPET; details: in vivo, 2.05 h
[30] = Drug level in normal rhesus monkey white matter assessed as standard uptake value at 109.4 MBq, iv after 0.875 mins by microPET; details: in vivo, 52 s
[31] = Drug level in normal rhesus monkey parietal cortex assessed as standard uptake value at 109.4 MBq, iv after 32.5 mins by microPET; details: in vivo
[32] = Drug level in normal rhesus monkey parietal cortex assessed as standard uptake value at 109.4 MBq, iv after 69 mins by microPET; details: in vivo, 1.15 h
[33] = Drug level in normal rhesus monkey parietal cortex assessed as standard uptake value at 109.4 MBq, iv after 117 mins by microPET; details: in vivo, 1.95 h
[34] = Drug level in normal rhesus monkey cerebellum assessed as standard uptake value at 152.9 MBq, iv after 27.5 mins by microPET; details: in vivo
Procedure, shortened: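 Single normal rhesus monkey; tracer given iv via the vena saphena, 1 day apart from the other tracer injections. Dynamic μPET ran 90 min (5×60 s, 5×120 s, 9×300 s, 3×600 s). Images were reconstructed by filtered back projection with a RAMP filter. Regional time-activity curves were expressed as SUV.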

[35] = Drug level in normal rhesus monkey thalamus assessed as standard uptake value at 152.9 MBq, iv after 17.5 mins by microPET; details: in vivo
[36] = Drug level in normal rhesus monkey pons assessed as standard uptake value at 152.9 MBq, iv after 1.5 mins by microPET; details: in vivo, 0.025 h
[37] = Drug level in normal rhesus monkey pons assessed as standard uptake value at 152.9 MBq, iv after 75 mins by microPET; details: in vivo, 1.25 h
[38] = Drug level in normal rhesus monkey pons assessed as standard uptake value at 152.9 MBq, iv after 85 mins by microPET; details: in vivo
[39] = Drug level in normal rhesus monkey parietal cortex assessed as standard uptake value at 152.9 MBq, iv after 2.5 mins by microPET; details: in vivo
[40] = Drug level in normal rhesus monkey parietal cortex assessed as standard uptake value at 152.9 MBq, iv after 52.5 mins by microPET; details: in vivo, 0.875 h

Structure (SMILES): CNc1ccc2nc(-c3ccc([18F])cc3)sc2c1
- SUV [1]: 4.757
- SUV [2]: 5.487
- SUV [3]: 5.471
- SUV [4]: 4.756
- SUV [5]: 4.094
- SUV [6]: 3.575
- SUV [7]: 2.528
- SUV [8]: 0.621
- SUV [9]: 3.83
- SUV [10]: 2.518

Structure (SMILES): CN(C)c1ccc2nc(-c3ccc([18F])cc3)sc2c1
- SUV [11]: 1.55
- SUV [12]: 2.12
- SUV [13]: 2.3
- SUV [14]: 2.46
- SUV [15]: 2.21
- SUV [16]: 2.08
- SUV [17]: 1.97
- SUV [18]: 1.55
- SUV [19]: 1.51
- SUV [20]: 1.67
- SUV [21]: 1.88
- SUV [22]: 1.25
- SUV [23]: 1.03
- SUV [24]: 1.44
- SUV [25]: 1.22
- SUV [26]: 1.37

Structure (SMILES): Nc1ccc2nc(-c3ccc([18F])cc3)sc2c1
- SUV [27]: 1.85
- SUV [28]: 5.56
- SUV [29]: 4.13
- SUV [30]: 1.16
- SUV [31]: 4.8
- SUV [32]: 4.1
- SUV [33]: 3.51

Structure (SMILES): [11CH3]Nc1ccc(-c2nc3ccc(O)cc3s2)cc1 [PITTSBURGH COMPOUND B]
- SUV [34]: 1.258
- SUV [35]: 2.159
- SUV [36]: 0.447
- SUV [37]: 0.834
- SUV [38]: 0.718
- SUV [39]: 1.106
- SUV [40]: 0.799
